Test results reported in ChEMBL document CHEMBL2157880, “Synthesis, antimycobacterial and antibacterial activity of ciprofloxacin derivatives containing a N-substituted benzyl moiety” (2012).
In brackets after ≈: the same amount, converted by molar mass.

Legend:
Type in all cases: functional
Pseudomonas aeruginosa [1] = experiment: Antibacterial activity against Pseudomonas aeruginosa 10-9 after 18 to 24 hrs by NCCLS method
Outline: (§1)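 Standard NCCLS (M100-S11) MIC testing against Gram-positive and Gram-negative strains. Plates were incubated at 35 °C for 18–24 h. The MIC was read as the lowest concentration giving complete inhibition of visible bacterial growth.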

[2] = test system: Staphylococcus epidermidis; experiment: Antibacterial activity against methicillin-sensitive Staphylococcus epidermidis 10-11 after 18 to 24 hrs by NCCLS method; outline: as §1
Streptococcus pneumoniae [3] = experiment: Antibacterial activity against Streptococcus pneumoniae 10-6 after 18 to 24 hrs by NCCLS method; outline: as §1
Klebsiella pneumoniae [4] = experiment: Antibacterial activity against extended spectrum beta-lactamases producing Klebsiella pneumoniae 10-3 after 18 to 24 hrs by NCCLS method; outline: as §1
Staphylococcus aureus [5] = experiment: Antibacterial activity against methicillin-sensitive Staphylococcus aureus 10-13 after 18 to 24 hrs by NCCLS method; outline: as §1
Staphylococcus aureus [6] = experiment: Antibacterial activity against methicillin-resistant Staphylococcus aureus 10-15 after 18 to 24 hrs by NCCLS method
Outline: (§2)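 Incubated at 35 °C for 18–24 h under NCCLS (M100-S11) standards. MIC was read as the lowest concentration giving complete inhibition of visible bacterial growth.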

Staphylococcus aureus [7] = experiment: Antibacterial activity against methicillin-resistant Staphylococcus aureus 10-13 after 18 to 24 hrs by NCCLS method; outline: as §2
Staphylococcus aureus [8] = experiment: Antibacterial activity against methicillin-sensitive Staphylococcus aureus 10-14 after 18 to 24 hrs by NCCLS method; outline: as §1
Enterococcus faecalis [9] = experiment: Antibacterial activity against Enterococcus faecalis 10-5 after 18 to 24 hrs by NCCLS method; outline: as §1
Staphylococcus aureus [10] = experiment: Antibacterial activity against Staphylococcus aureus ATCC 2592 after 18 to 24 hrs by NCCLS method; outline: as §1
Enterococcus faecalis [11] = experiment: Antibacterial activity against Enterococcus faecalis 10-6 after 18 to 24 hrs by NCCLS method; outline: as §1
Pseudomonas aeruginosa [12] = experiment: Antibacterial activity against Pseudomonas aeruginosa 10-12 after 18 to 24 hrs by NCCLS method; outline: as §1
Escherichia coli [13] = experiment: Antibacterial activity against extended spectrum beta-lactamases producing Escherichia coli 10-4 after 18 to 24 hrs by NCCLS method; outline: as §1
Klebsiella pneumoniae [14] = experiment: Antibacterial activity against Klebsiella pneumoniae 10-2 after 18 to 24 hrs by NCCLS method; outline: as §1
Pseudomonas aeruginosa [15] = experiment: Antibacterial activity against Pseudomonas aeruginosa 10-5 after 18 to 24 hrs by NCCLS method; outline: as §1
Escherichia coli [16] = experiment: Antibacterial activity against extended spectrum beta-lactamases producing Escherichia coli 10-2 after 18 to 24 hrs by NCCLS method; outline: as §1
Streptococcus pneumoniae [17] = experiment: Antibacterial activity against Streptococcus pneumoniae 10-1 after 18 to 24 hrs by NCCLS method; outline: as §1
Escherichia coli [18] = experiment: Antibacterial activity against Escherichia coli 10-2 after 18 to 24 hrs by NCCLS method; outline: as §1
Pseudomonas aeruginosa [19] = experiment: Antibacterial activity against Pseudomonas aeruginosa 10-18 after 18 to 24 hrs by NCCLS method; outline: as §1
Staphylococcus aureus [20] = experiment: Antibacterial activity against methicillin-sensitive Staphylococcus aureus 10-11 after 18 to 24 hrs by NCCLS method; outline: as §1
Enterococcus faecalis [21] = experiment: Antibacterial activity against Enterococcus faecalis 10-7 after 18 to 24 hrs by NCCLS method; outline: as §1
[22] = test system: Staphylococcus epidermidis; experiment: Antibacterial activity against methicillin-resistant Staphylococcus epidermidis 10-10 after 18 to 24 hrs by NCCLS method; outline: as §2
Klebsiella pneumoniae [23] = experiment: Antibacterial activity against extended spectrum beta-lactamases producing Klebsiella pneumoniae 10-2 after 18 to 24 hrs by NCCLS method; outline: as §1
Klebsiella pneumoniae [24] = experiment: Antibacterial activity against Klebsiella pneumoniae 10-3 after 18 to 24 hrs by NCCLS method; outline: as §1
Staphylococcus aureus [25] = experiment: Antibacterial activity against methicillin-resistant Staphylococcus aureus 10-11 after 18 to 24 hrs by NCCLS method; outline: as §2
Enterococcus faecium [26] = experiment: Antibacterial activity against Enterococcus faecium 10-9 after 18 to 24 hrs by NCCLS method; outline: as §1
[27] = test system: Staphylococcus epidermidis; experiment: Antibacterial activity against methicillin-sensitive Staphylococcus epidermidis 10-15 after 18 to 24 hrs by NCCLS method; outline: as §2
Pseudomonas aeruginosa [28] = experiment: Antibacterial activity against Pseudomonas aeruginosa 10-15 after 18 to 24 hrs by NCCLS method; outline: as §1
Escherichia coli [29] = experiment: Antibacterial activity against extended spectrum beta-lactamases producing Escherichia coli 10-3 after 18 to 24 hrs by NCCLS method; outline: as §1
Pseudomonas aeruginosa [30] = experiment: Antibacterial activity against Pseudomonas aeruginosa 10-20 after 18 to 24 hrs by NCCLS method; outline: as §1
Klebsiella pneumoniae [31] = experiment: Antibacterial activity against Klebsiella pneumoniae 10-4 after 18 to 24 hrs by NCCLS method; outline: as §1
Escherichia coli [32] = experiment: Antibacterial activity against Escherichia coli ATCC 25922 after 18 to 24 hrs by NCCLS method; outline: as §1
[33] = test system: Staphylococcus epidermidis; experiment: Antibacterial activity against methicillin-resistant Staphylococcus epidermidis 10-13 after 18 to 24 hrs by NCCLS method; outline: as §2
Escherichia coli [34] = experiment: Antibacterial activity against Escherichia coli 10-3 after 18 to 24 hrs by NCCLS method; outline: as §1
Klebsiella pneumoniae [35] = experiment: Antibacterial activity against extended spectrum beta-lactamases producing Klebsiella pneumoniae 10-1 after 18 to 24 hrs by NCCLS method; outline: as §1
Enterococcus faecium [36] = experiment: Antibacterial activity against Enterococcus faecium 10-6 after 18 to 24 hrs by NCCLS method; outline: as §1
[37] = test system: Mycobacterium tuberculosis; experiment: Antimycobacterial activity against Mycobacterium tuberculosis H37Rv ATCC 27294 by microplate alamar blue assay
Outline: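 Microplate Alamar Blue fluorescence assay on strain H37Rv ATCC 27294. MIC was the lowest concentration cutting fluorescence by ≥90% against the mean of replicate bacterium-only controls.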

Escherichia coli [38] = experiment: Antibacterial activity against Escherichia coli 10-1 after 18 to 24 hrs by NCCLS method; outline: as §1

| Compound | MIC (Pseudomonas aeruginosa [1]) | MIC [2] | MIC (Streptococcus pneumoniae [3]) | MIC (Klebsiella pneumoniae [4]) | MIC (Staphylococcus aureus [5]) | MIC (Staphylococcus aureus [6]) | MIC (Staphylococcus aureus [7]) | MIC (Staphylococcus aureus [8]) | MIC (Enterococcus faecalis [9]) | MIC (Staphylococcus aureus [10]) | MIC (Enterococcus faecalis [11]) | MIC (Pseudomonas aeruginosa [12]) | MIC (Escherichia coli [13]) | MIC (Klebsiella pneumoniae [14]) | MIC (Pseudomonas aeruginosa [15]) | MIC (Escherichia coli [16]) | MIC (Streptococcus pneumoniae [17]) | MIC (Escherichia coli [18]) | MIC (Pseudomonas aeruginosa [19]) | MIC (Staphylococcus aureus [20]) | other results |
| --- | --- | --- | --- | --- | --- | --- | --- | --- | --- | --- | --- | --- | --- | --- | --- | --- | --- | --- | --- | --- | --- |
| O=C(O)c1cn(C2CC2)c2cc(N3CCN(Cc4cc5c(cc4[N+](=O)[O-])OCO5)CC3)c(F)cc2c1=O | 1 µg/mL (≈ 1.96 µM) | 1 µg/mL (≈ 1.96 µM) | 16 µg/mL (≈ 31.3 µM) | > 128 µg/mL | 1 µg/mL (≈ 1.96 µM) | 32 µg/mL (≈ 62.7 µM) | 32 µg/mL (≈ 62.7 µM) | 1 µg/mL (≈ 1.96 µM) | 32 µg/mL (≈ 62.7 µM) | 0.5 µg/mL (≈ 0.979 µM) | 64 µg/mL (≈ 125 µM) | 1 µg/mL (≈ 1.96 µM) | 8 µg/mL (≈ 15.7 µM) | 64 µg/mL (≈ 125 µM) | 1 µg/mL (≈ 1.96 µM) | > 128 µg/mL | 2 µg/mL (≈ 3.92 µM) | 1 µg/mL (≈ 1.96 µM) | 2 µg/mL (≈ 3.92 µM) | 0.5 µg/mL (≈ 0.979 µM) | MIC (Enterococcus faecalis [21]): 32 µg/mL (≈ 62.7 µM); MIC [22]: 16 µg/mL (≈ 31.3 µM); MIC (Klebsiella pneumoniae [23]): > 128 µg/mL; MIC (Klebsiella pneumoniae [24]): 2 µg/mL (≈ 3.92 µM); MIC (Staphylococcus aureus [25]): 32 µg/mL (≈ 62.7 µM); MIC (Enterococcus faecium [26]): 16 µg/mL (≈ 31.3 µM); MIC [27]: 16 µg/mL (≈ 31.3 µM); MIC (Pseudomonas aeruginosa [28]): 0.5 µg/mL (≈ 0.979 µM); MIC (Escherichia coli [29]): > 128 µg/mL; MIC (Pseudomonas aeruginosa [30]): 4 µg/mL (≈ 7.84 µM); MIC (Klebsiella pneumoniae [31]): > 128 µg/mL; MIC (Escherichia coli [32]): 0.125 µg/mL (≈ 0.245 µM); MIC [33]: 32 µg/mL (≈ 62.7 µM); MIC (Escherichia coli [34]): 8 µg/mL (≈ 15.7 µM); MIC (Klebsiella pneumoniae [35]): > 128 µg/mL; MIC (Enterococcus faecium [36]): 2 µg/mL (≈ 3.92 µM); MIC [37]: 2 µg/mL (≈ 3.92 µM); MIC (Escherichia coli [38]): 32 µg/mL (≈ 62.7 µM) |
| O=C(O)c1cn(C2CC2)c2cc(N3CCN(Cc4ccc5c(c4)OCCO5)CC3)c(F)cc2c1=O | 64 µg/mL (≈ 133 µM) | 0.5 µg/mL (≈ 1.04 µM) | 32 µg/mL (≈ 66.7 µM) | > 128 µg/mL | 0.25 µg/mL (≈ 0.521 µM) | 4 µg/mL (≈ 8.34 µM) | 16 µg/mL (≈ 33.4 µM) | 0.5 µg/mL (≈ 1.04 µM) | 4 µg/mL (≈ 8.34 µM) | 0.125 µg/mL (≈ 0.261 µM) | 32 µg/mL (≈ 66.7 µM) | 16 µg/mL (≈ 33.4 µM) | 128 µg/mL (≈ 267 µM) | > 128 µg/mL | 16 µg/mL (≈ 33.4 µM) | > 128 µg/mL | 1 µg/mL (≈ 2.09 µM) | 128 µg/mL (≈ 267 µM) | 16 µg/mL (≈ 33.4 µM) | 0.25 µg/mL (≈ 0.521 µM) | MIC (Enterococcus faecalis [21]): 32 µg/mL (≈ 66.7 µM); MIC [22]: 8 µg/mL (≈ 16.7 µM); MIC (Klebsiella pneumoniae [23]): > 128 µg/mL; MIC (Klebsiella pneumoniae [24]): 8 µg/mL (≈ 16.7 µM); MIC (Staphylococcus aureus [25]): 16 µg/mL (≈ 33.4 µM); MIC (Enterococcus faecium [26]): 32 µg/mL (≈ 66.7 µM); MIC [27]: 8 µg/mL (≈ 16.7 µM); MIC (Pseudomonas aeruginosa [28]): 32 µg/mL (≈ 66.7 µM); MIC (Escherichia coli [29]): > 128 µg/mL; MIC (Pseudomonas aeruginosa [30]): 32 µg/mL (≈ 66.7 µM); MIC (Klebsiella pneumoniae [31]): > 128 µg/mL; MIC (Escherichia coli [32]): 0.125 µg/mL (≈ 0.261 µM); MIC [33]: 16 µg/mL (≈ 33.4 µM); MIC (Escherichia coli [34]): 16 µg/mL (≈ 33.4 µM); MIC (Klebsiella pneumoniae [35]): > 128 µg/mL; MIC (Enterococcus faecium [36]): 2 µg/mL (≈ 4.17 µM); MIC [37]: 2 µg/mL (≈ 4.17 µM); MIC (Escherichia coli [38]): > 128 µg/mL |
